Measurements from ChEMBL document CHEMBL1649200, “Concurrent titration and determination of antibiotic resistance in ureaplasma species with identification of novel point mutations in genes associated with resistance” (2009).
In brackets after ≈: the same amount, converted by molar mass.

Legend:
Format in all cases: functional
Ureaplasma parvum [1] = assay: Antimicrobial activity against Ureaplasma parvum SV1 isolate UHWQ3 after 48 hrs by modified broth microdilution technique; conditions: SV1 isolate UHWQ3, 48 h
Outline: (§1)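 Full-plate broth microdilution in ureaplasma selective medium (10% porcine serum, urea, phenol red, starting pH 6.65). A doubling-dilution antibiotic gradient from 64 to 0.0625 mg/liter is run, with an antibiotic-free column. An overnight culture of unknown CCU is added 1:10, then titrated 10-fold at right angles. Plates are sealed and held 48 h at 37°C. The MIC is the lowest concentration preventing colour change, read at 10⁴ CCU relative to the antibiotic-free control.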

Ureaplasma parvum [2] = assay: Antimicrobial activity against Ureaplasma parvum SV1 isolate HPA18 after 48 hrs by modified broth microdilution technique; conditions: SV1 isolate HPA18, 48 h; outline: as §1
Ureaplasma urealyticum [3] = assay: Antimicrobial activity against Ureaplasma urealyticum isolate HPA12 after 48 hrs by modified broth microdilution technique; conditions: isolate HPA12, 48 h; outline: as §1
Ureaplasma parvum [4] = assay: Antimicrobial activity against Ureaplasma parvum isolate UHWP2 after 48 hrs by modified broth microdilution technique; conditions: isolate UHWP2, 48 h; outline: as §1
Ureaplasma parvum [5] = assay: Antimicrobial activity against Ureaplasma parvum SV6 isolate HPA23 after 48 hrs by modified broth microdilution technique; conditions: SV6 isolate HPA23, 48 h; outline: as §1
Ureaplasma parvum [6] = assay: Antimicrobial activity against Ureaplasma parvum SV1 isolate UHWO10 after 48 hrs by modified broth microdilution technique; conditions: SV1 isolate UHWO10, 48 h; outline: as §1
Ureaplasma parvum [7] = assay: Antimicrobial activity against Ureaplasma parvum SV14 isolate HPA32 after 48 hrs by modified broth microdilution technique; conditions: SV14 isolate HPA32, 48 h; outline: as §1
Ureaplasma urealyticum [8] = assay: Antimicrobial activity against Ureaplasma urealyticum isolate HPA6 after 48 hrs by modified broth microdilution technique; conditions: isolate HPA6, 48 h; outline: as §1
Ureaplasma urealyticum [9] = assay: Antimicrobial activity against Ureaplasma urealyticum isolate HPA20 after 48 hrs by modified broth microdilution technique; conditions: isolate HPA20, 48 h; outline: as §1
Ureaplasma urealyticum [10] = assay: Antimicrobial activity against Ureaplasma urealyticum isolate HPA17 after 48 hrs by modified broth microdilution technique; conditions: isolate HPA17, 48 h; outline: as §1
Ureaplasma parvum [11] = assay: Antimicrobial activity against Ureaplasma parvum isolate UHWJM after 48 hrs by modified broth microdilution technique; outline: as §1
Ureaplasma urealyticum [12] = assay: Antimicrobial activity against Ureaplasma urealyticum isolate HPA3 after 48 hrs by modified broth microdilution technique; conditions: isolate HPA3, 48 h; outline: as §1
Ureaplasma parvum [13] = assay: Antimicrobial activity against Ureaplasma parvum SV9 containing tetM gene; outline: as §1

Structure (SMILES) | MIC (Ureaplasma parvum [1]) [µg/mL] | MIC (Ureaplasma parvum [2]) [µg/mL] | MIC (Ureaplasma urealyticum [3]) [µg/mL] | MIC (Ureaplasma parvum [4]) [µg/mL] | MIC (Ureaplasma parvum [5]) [µg/mL] | MIC (Ureaplasma parvum [6]) [µg/mL] | MIC (Ureaplasma parvum [7]) [µg/mL] | MIC (Ureaplasma urealyticum [8]) [µg/mL] | MIC (Ureaplasma urealyticum [9]) [µg/mL] | MIC (Ureaplasma urealyticum [10]) [µg/mL] | MIC (Ureaplasma parvum [11]) [µg/mL] | MIC (Ureaplasma urealyticum [12]) [µg/mL] | MIC (Ureaplasma parvum [13]) [µg/mL]
CC[C@H]1OC(=O)[C@H](C)[C@@H](O[C@H]2C[C@@](C)(OC)[C@@H](O)[C@H](C)O2)[C@H](C)[C@@H](O[C@@H]2O[C@H](C)C[C@H](N(C)C)[C@H]2O)[C@](C)(O)C[C@@H](C)CN(C)[C@H](C)[C@@H](O)[C@]1(C)O [AZITHROMYCIN] | < 0.25 | < 0.25 | < 0.25 | < 0.25 | < 0.25 | 2 (≈ 2.67 µM) | < 0.25 | < 0.25 | < 0.25 | 0.5 (≈ 0.668 µM) | < 0.25 | 0.5 (≈ 0.668 µM) | –
C[C@H]1c2cccc(O)c2C(=O)C2=C(O)[C@]3(O)C(=O)C(C(N)=O)=C(O)[C@@H](N(C)C)[C@@H]3[C@@H](O)[C@@H]21.O [DOXYCYCLINE] | 0.25 | 0.25 | 0.5 | 0.5 | 16 | 0.25 | 0.25 | 0.5 | 0.5 | 0.25 | 0.5 | 0.5 | 64
CC[C@H]1OC(=O)[C@H](C)[C@@H](O[C@H]2C[C@@](C)(OC)[C@@H](O)[C@H](C)O2)[C@H](C)[C@@H](O[C@@H]2O[C@H](C)C[C@H](N(C)C)[C@H]2O)[C@](C)(O)C[C@@H](C)C(=O)[C@H](C)[C@@H](O)[C@]1(C)O [ERYTHROMYCIN] | 4 (≈ 5.45 µM) | 4 (≈ 5.45 µM) | 8 (≈ 10.9 µM) | 4 (≈ 5.45 µM) | 4 (≈ 5.45 µM) | > 64 | 8 (≈ 10.9 µM) | 8 (≈ 10.9 µM) | 8 (≈ 10.9 µM) | 8 (≈ 10.9 µM) | 4 (≈ 5.45 µM) | 4 (≈ 5.45 µM) | 4 (≈ 5.45 µM)
CN(C)[C@@H]1C(O)=C(C(N)=O)C(=O)[C@@]2(O)C(O)=C3C(=O)c4c(O)cccc4[C@@](C)(O)[C@H]3C[C@@H]12 [TETRACYCLINE] | 1 (≈ 2.25 µM) | 2 (≈ 4.5 µM) | 2 (≈ 4.5 µM) | 2 (≈ 4.5 µM) | 64 (≈ 144 µM) | 1 (≈ 2.25 µM) | 1 (≈ 2.25 µM) | 2 (≈ 4.5 µM) | 2 (≈ 4.5 µM) | 1 (≈ 2.25 µM) | 2 (≈ 4.5 µM) | 2 (≈ 4.5 µM) | > 64

Continued, values first:

MIC (Ureaplasma parvum [1]) [µg/mL] | MIC (Ureaplasma parvum [2]) [µg/mL] | MIC (Ureaplasma urealyticum [3]) [µg/mL] | MIC (Ureaplasma parvum [4]) [µg/mL] | MIC (Ureaplasma parvum [5]) [µg/mL] | MIC (Ureaplasma parvum [6]) [µg/mL] | MIC (Ureaplasma parvum [7]) [µg/mL] | MIC (Ureaplasma urealyticum [8]) [µg/mL] | MIC (Ureaplasma urealyticum [9]) [µg/mL] | MIC (Ureaplasma urealyticum [10]) [µg/mL] | MIC (Ureaplasma parvum [11]) [µg/mL] | MIC (Ureaplasma urealyticum [12]) [µg/mL] | MIC (Ureaplasma parvum [13]) [µg/mL] | Structure (SMILES)
4 (≈ 12.1 µM) | 8 (≈ 24.1 µM) | 4 (≈ 12.1 µM) | 4 (≈ 12.1 µM) | < 2 | 4 (≈ 12.1 µM) | < 2 | 4 (≈ 12.1 µM) | 4 (≈ 12.1 µM) | 4 (≈ 12.1 µM) | 4 (≈ 12.1 µM) | 4 (≈ 12.1 µM) | – | O=C(O)c1cn(C2CC2)c2cc(N3CCNCC3)c(F)cc2c1=O [CIPROFLOXACIN]
< 0.125 | < 0.125 | < 0.125 | < 0.125 | < 0.125 | 4 (≈ 5.35 µM) | < 0.125 | < 0.125 | < 0.125 | < 0.125 | < 0.125 | < 0.125 | – | CC[C@H]1OC(=O)[C@H](C)[C@@H](O[C@H]2C[C@@](C)(OC)[C@@H](O)[C@H](C)O2)[C@H](C)[C@@H](O[C@@H]2O[C@H](C)C[C@H](N(C)C)[C@H]2O)[C@](C)(OC)C[C@@H](C)C(=O)[C@H](C)[C@@H](O)[C@]1(C)O [CLARITHROMYCIN]
